PubChem BioAssay
Active and inactive are the calls of the source.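 Rule for the calls, unless noted: active = GFP response above 150% of the DMSO level; inconclusive = fewer than 70 events counted for a yeast strain; inactive = the rest.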

Assays:
[1] = hit retest on RPL19A-GFP reporter strain – cell-based, S. cerevisiae, flow cytometry, cherry picks, mother/daughter gates, confirmation (AID 2270;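 active = GFP response below 50% of the DMSO control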); settings: 3 h, at 10 µM, stronger effect = lower value, 100 = same GFP as DMSO wells
[2] = yeast TOR pathway reporter LAP4-GFP change – cell-based, cherry picks, flow cytometry, mother/daughter gates, confirmation (AID 2271;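 active = GFP response above 150% of the DMSO control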;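 note: ratio of sample to DMSO plate mean so 100% equals DMSO level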); settings: S. cerevisiae LAP4-GFP strain, 3 h, at 10 µM, stronger effect = higher value, 100 means same as DMSO control
Outline: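 material = Alexa 633-stained baker's yeast GFP-fusion strain | amount = 0.2 OD600 cells | schedule = 30 °C, 3 h compound incubation, rotating | signal = GFP by flow cytometry | measure = per-gate (all, mother, daughter) GFP response vs DMSO | controls = positive rapamycin (400 ng/mL), negative DMSO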

[3] = TOR pathway reporter MEP2-GFP, retest of hits – S. cerevisiae, flow cytometry GFP, cherry picks, confirmation (AID 2272;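 active = GFP response above 150% of the DMSO control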;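 note: ratio of well signal to plate DMSO mean so 100% equals DMSO level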); settings: S. cerevisiae MEP2-GFP strain, 3 h, at 10 µM, stronger effect = higher value
[4] = yeast AGP1-GFP fluorescence change, single-dose – cell-based, flow cytometry, S. cerevisiae, cherry picks, confirmation (AID 2273);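 note: median GFP channel fluorescence over the whole cell population gate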; settings: S. cerevisiae AGP1-GFP strain, 3 h, at 10 µM
[5] = TOR pathway CIT2 reporter hit retest – S. cerevisiae, GFP fusion, cherry picks, mother/daughter gates, confirmation (AID 2274); settings: S. cerevisiae CIT2-GFP strain, flow cytometry, 3 h, at 10 µM, stronger effect = higher value
[6] = measured here: daughter cell gate
[7] = measured here: mother cell gate
[8] = measured here: daughter cell gate response
[9] = measured here: mother cell gate response

Row | SMILES | GFP response vs DMSO [1] | GFP response vs DMSO [1, 6] [%] | GFP response vs DMSO [1, 7] [%] | GFP response relative to DMSO [2] | GFP response relative to DMSO [2, 8] [%] | GFP response relative to DMSO [2, 9] [%] | GFP response vs DMSO [3] | GFP response, % of DMSO [4] | GFP response, % of DMSO [5] | GFP response, % of DMSO [5, 6] [%] | GFP response, % of DMSO [5, 7] [%]
1 | O=C(O)c1ccccc1SC1CC(=O)N(c2ccc3c(c2)OCO3)C1=O (configuration not stated) | 97.6% (inactive) | 102 | 93.8 | 106% (inactive) | 102 | 108 | 103% (inactive) | 102% (inactive) | 95.8% (inactive) | 99.3 | 94.9
2 | CCCc1[nH]nc2c1C(c1ccc(OC)c(CSC3=NCCS3)c1)C(C#N)=C(N)O2 (configuration not stated) | 96.8% (inactive) | 97.3 | 97.6 | 109% (inactive) | 109 | 107 | 97.5% (inactive) | 105% (inactive) | 95% (inactive) | 94.6 | 94.5
3 | O=S(=O)(/N=C(\Sc1ccc(Cl)cc1)c1ccccc1)c1ccccc1 | 93.1% (inactive) | 94.4 | 90.2 | 182% (active) | 145 | 178 | 99.3% (inactive) | 101% (inactive) | 90.3% (inactive) | 92.3 | 83.7
4 | O=C(NN1C(=O)/C(=C\c2ccc(O)c([N+](=O)[O-])c2)SC1=S)c1ccccc1Cl | 97.4% (inactive) | 95.9 | 95.8 | 126% (inactive) | 106 | 129 | 123% (inactive) | 69.8% (inactive) | 107% (inactive) | 99.1 | 106
5 | COc1ccc(CCNC2=C(Cl)C(=O)N(CCc3ccc(OC)c(OC)c3)C2=O)cc1OC | 99.1% (inactive) | 98.5 | 99.3 | 100% (inactive) | 99.3 | 100 | 108% (inactive) | 101% (inactive) | 95% (inactive) | 98.3 | 93.3
6 | CNC(=O)/C(C#N)=C/c1c(N(Cc2ccccc2)Cc2ccccc2)nc2c(C)cccn2c1=O | 97.2% (inactive) | 98.1 | 97.8 | 94.4% (inactive) | 95.9 | 93.1 | 112% (inactive) | 103% (inactive) | 106% (inactive) | 108 | 104
7 | COc1ccc(-c2noc(CCC(=O)Nc3cccc(C)c3)n2)cc1 | 96.6% (inactive) | 96.7 | 96.2 | 109% (inactive) | 105 | 108 | 102% (inactive) | 96.9% (inactive) | 97.8% (inactive) | 98.3 | 94.5
8 | O=C(O)CCc1ccc(-c2ccc(Br)cc2)o1 | 99.4% (inactive) | 92.2 | 97 | 137% (inactive) | 119 | 129 | 99% (inactive) | 86.6% (inactive) | 84.3% (inactive) | 81.2 | 82.1
9 | O=C(Nc1nc(-c2ccccc2)cs1)c1ccc(Br)o1 | 102% (inactive) | 101 | 101 | 106% (inactive) | 101 | 108 | 99% (inactive) | 94.9% (inactive) | 108% (inactive) | 105 | 107
10 | COc1ccc(-c2ccc(SCC(=O)N3c4ccccc4CC3C)nn2)cc1OC (configuration not stated) | 99.1% (inactive) | 98 | 99.3 | 100% (inactive) | 101 | 101 | 102% (inactive) | 99.3% (inactive) | 96.4% (inactive) | 96.4 | 95.6
11 | COc1cccc(/C=N/NC(=O)CCC(=O)Nc2ccc(Br)cc2)c1 | 98.9% (inactive) | 100 | 98 | 90.6% (inactive) | 92.9 | 90.3 | 108% (inactive) | 100% (inactive) | 98.6% (inactive) | 101 | 99.3
12 | O=C(O)c1ccccc1C(=O)N1CCN(c2ccccc2)CC1 | 99.2% (inactive) | 99.9 | 99.7 | 96.7% (inactive) | 96 | 96.1 | 98.3% (inactive) | 101% (inactive) | 103% (inactive) | 105 | 102
